Experimental data reported in ChEMBL document CHEMBL2021854, “2-Aminopyrimidine based 4-aminoquinoline anti-plasmodial agents. Synthesis, biological activity, structure-activity relationship and mode of action studies” (Eur J Med Chem, 2012).

What was measured:
Influenza A virus [1] = test: Antiviral activity against Influenza A virus H3N2 infected in MDCK cells assessed as reduction visual scoring of virus-induced cytopathogenicity after 4 days; format: functional, organism-based; conditions: 96 h
How it was run: (§1)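 MDCK monolayers infected with 100 CCID50 of influenza A (H1N1 or H3N2) or influenza B, with varying compound concentrations. Cytopathicity read when untreated infected controls reached complete CPE.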

[2] = Cytotoxicity against MDCK cells assessed as minimum compound concentration required to causes microscopically detectable alteration of normal cell morphology; format: cell-based, Canis lupus familiaris; conditions: dog
How it was run: (§2)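 Confluent, non-proliferating cell cultures were exposed to the compounds. The endpoint was the minimum concentration producing a microscopically detectable alteration of normal cell morphology.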

Influenza B virus [3] = test: Antiviral activity against Influenza B virus infected in MDCK cells assessed as inhibition of virus-induced cytopathogenicity after 4 days by colorimetric formazan-based MTS assay; format: functional, organism-based; conditions: 96 h
Influenza B virus [4] = test: Antiviral activity against Influenza B virus infected in MDCK cells assessed as reduction visual scoring of virus-induced cytopathogenicity after 4 days; format: functional, organism-based; conditions: 96 h; how it was run: as §1
Influenza A virus [5] = test: Antiviral activity against Influenza A virus H3N2 infected in MDCK cells assessed as inhibition of virus-induced cytopathogenicity after 4 days by colorimetric formazan-based MTS assay; format: functional, organism-based; conditions: 96 h
[6] = Inhibition of beta-hematin formation assessed as Ferriprotoporphyrin IX biomineralisation at 1 mg/ml after 24 hrs; format: functional
How it was run: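 Hemin chloride (0.5 mg/ml in DMSO) mixed with 0.5 M sodium acetate buffer pH 4.4 and drug or solvent control, incubated 37 °C for 24 h. Pellet washed with DMSO to remove unreacted hemin, dissolved in 0.1 N NaOH, absorbance read at 405 nm; percent inhibition relative to control. Highest concentration tested 1 mg/ml.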

Plasmodium falciparum [7] = test: Antiplasmodial activity chloroquine-sensitive Plasmodium falciparum 3D7 infected in human A+ erythrocytes assessed as inhibition of [3H]-hypoxanthine incorporation after 24 hrs by scintillation counting; format: functional, organism-based
Plasmodium falciparum [8] = test: Resistant factor, ratio of IC50 for chloroquine-resistant Plasmodium falciparum K1 to IC50 for chloroquine-sensitive Plasmodium falciparum 3D7; format: functional
How it was run: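 Resistance factor computed as IC50 against K1 divided by IC50 against 3D7, both from the [3H]hypoxanthine incorporation assay.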

Plasmodium falciparum [9] = test: Antiplasmodial activity chloroquine-resistant Plasmodium falciparum K1 infected in human A+ erythrocytes assessed as inhibition of [3H]-hypoxanthine incorporation after 24 hrs by scintillation counting; format: functional, organism-based
[10] = tested on: Vesicular stomatitis virus; test: Antiviral activity against Vesicular stomatitis virus infected in HEL cells assessed as inhibition of virus-induced cytopathogenicity after 4 days; format: functional, organism-based; conditions: 96 h
How it was run: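 Confluent HEL or HeLa monolayers infected with 100 CCID50 of virus in the presence of varying compound concentrations.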

HeLa = test: Cytotoxicity against human HeLa cells assessed as cell viability by colorimetric formazan-based MTS assay
[11] = Cytotoxicity against human HEL cells assessed as minimum compound concentration required to causes microscopically detectable alteration of normal cell morphology; format: cell-based; how it was run: as §2

CC(N)C12CC3CC(CC(C3)C1)C2 (stereo not drawn) [RIMANTADINE]
EC50 (Influenza A virus [1]): > 200000 nM
MCC [2]: > 200 µM
EC50 (Influenza B virus [3]): > 200000 nM
EC50 (Influenza B virus [4]): > 200000 nM
EC50 (Influenza A virus [5]): > 200000 nM

CCOC(=O)c1c(C)nc(NCCCCCCCCNc2ccnc3cc(Cl)ccc23)nc1-c1ccccc1
inhibition [6]: 56%
IC50 (Plasmodium falciparum [7]): 252 nM
Ratio IC50 (Plasmodium falciparum [8]): 2.047
IC50 (Plasmodium falciparum [9]): 516 nM

Cc1nc(NCCCCNc2ccnc3cc(Cl)ccc23)nc(-c2cccc([N+](=O)[O-])c2)c1C(=O)OC(C)C
inhibition [6]: 92%
IC50 (Plasmodium falciparum [7]): 697 nM
Ratio IC50 (Plasmodium falciparum [8]): 0.2756
IC50 (Plasmodium falciparum [9]): 192 nM

Nc1nc2c(ncn2COCCO)c(=O)[nH]1 [ACYCLOVIR]
EC50 [10]: > 250000 nM
CC50 (HeLa): 541000 nM
MCC [11]: > 250 µM

CCOC(=O)c1c(C)nc(NCC(C)Nc2ccnc3cc(Cl)ccc23)nc1-c1ccccc1 (stereo not drawn)
inhibition [6]: 35%
IC50 (Plasmodium falciparum [7]): 15900 nM
Ratio IC50 (Plasmodium falciparum [8]): 1.7683
IC50 (Plasmodium falciparum [9]): 28100 nM

C[C@H]1[C@H](OC(=O)CCC(=O)O)O[C@@H]2O[C@@]3(C)CC[C@H]4[C@H](C)CC[C@@H]1[C@@]24OO3 [ARTESUNATE]
IC50 (Plasmodium falciparum [7]): 5.3 nM
Ratio IC50 (Plasmodium falciparum [8]): 0.5418
IC50 (Plasmodium falciparum [9]): 2.8 nM
